The array DNA melting data of Ke et al. (doi:10.1101/2024.01.08.574731)

Columns and labels:
[1] = melting temperature; fluorescence melt of hairpins on a sequencing array, two-state fit, raised by 9.35 °C to match UV melts; conditions: sodium 0.088 M
In short: (§1)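 Cy3 signals were normalised both to pre-quench Cy3 and to control constructs. They came from library hairpins carrying annealed Cy3 and quencher oligos on a sequenced MiSeq flow cell, imaged in 50 mM Na-HEPES pH 8.0, 25 mM NaCl, in 2.5 °C steps up to 60 °C. Bootstrapped two-state fits gave melting temperature and folding enthalpy, and four replicates were combined by inverse variance. Fitted temperatures were then raised by 9.35 °C to match UV melts.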

[2] = folding enthalpy; higher = less favourable; fluorescence melt of hairpins on a sequencing array, two-state fit; conditions: sodium 0.088 M
In short: as §1

Sequence | Tm [1] [°C] | folding enthalpy [2] [kcal/mol]
GATCCGTTATCGGATC ((((((....)))))) | 59.2 | -36
GGGGGCGAAAGCCGTCCC ((((((....)))..))) | 49.4 | -13.7
GGGTTGGGAAACCGACTC (.((.((....)).)).) | 41.2 | -16.3
GCGAACTTTCGC ((((....)))) | 51.1 | -20
GCGATCGAAAGATGCGC ((((((....))).))) | 53.6 | -27.8
GAATCCGAAAGGAGCTTC ((((((....)))..))) | 41.6 | -23.6
GGCACAGGAAACTATGCC ((((.((....)).)))) | 41.7 | -29.2
GGGGACGAAAGTCAACCC ((((((....)))..))) | 49 | -17.6
GCAATGGGAAACCATTAC (.(((((....))))).) | 33.9 | -14.9
GGAGCAGGAAACTACTCC ((((.((....)).)))) | 41.1 | -27.4
GACATACGAAAGTACGTC (((.(((....))).))) | 42.5 | -27
GGGAGAACGAAAGTTCCC (((..(((....)))))) | 47.7 | -17.1
GATCCGTTGTCGGATC ((((((....)))))) | 59.4 | -44.4
GTATCGCGAAAGCGGTAC (((.(((....))).))) | 56.5 | -29.2
GATCGACGTATCGATC ((((((....)))))) | 51.2 | -56.4
GCAGGAGCGAAAGCTTGC (((..(((....)))))) | 44.2 | -16.5
GTGCACGAAAGTGAGCAC ((((((....)))..))) | 51.6 | -32.4
GATCTAAGTTTAGATC ((((((....)))))) | 41.9 | -30
GCACGAACGAAAGTTTGC (((..(((....)))))) | 33.5 | -17.1
GGCCACGAAAGTGACGCC ((((((....)))..))) | 52.1 | -21.7
CGGGCGGAAACGCCGCCG ((((((....)))..))) | 47.8 | -10.2
GGCTGCGGAAACGCGGTC (.(.(((....))).).) | 53.1 | -28.7
GGGCTCACGAAAGTGCCC (((..(((....)))))) | 51.9 | -21

Sequence | Tm [1] [°C] | folding enthalpy [2] [kcal/mol]
GCGGTAGGAAACTGTCGC (((..((....))..))) | 43.8 | -30.3
GTACGCGAAAGCGCTTAC ((((((....)))..))) | 29.4 | -9.36
GTAACTCGAAAGAGCTAC (((.(((....))).))) | 41.9 | -29.2
GAGCGGGGAAACCCGCCC (.(((((....))))).) | 45.1 | -8.26
GCGTTAGCGAAAGCTCGC (((..(((....)))))) | 44.2 | -12.5
GCAATCCGAAAGGACTGC (((.(((....))).))) | 49.8 | -17.6
GATCTCATGCGAGATC ((((((....)))))) | 52.1 | -48.3
GATCCATCTCTGGATC ((((((....)))))) | 50.4 | -39.6
GAAGGCGAAAGCCGTTTC ((((((....)))..))) | 39 | -10.9
GACAGCGAAAGCTCGTC ((((((....))).))) | 50.5 | -19.6
GATCATAGGGATGATC ((((((....)))))) | 47.3 | -34.1
GATCATCTAGATGATC ((((((....)))))) | 52.7 | -43.8
GCCCACGGAAACGCAGGC (((..((....))..))) | 39.6 | -17.8
GATCAAGGAAACTCGATC ((((.((....)).)))) | 28.4 | -17.2
GATCCATGCATGGATC ((((((....)))))) | 58.8 | -42.5
CGCGGACCGCTCCGCG ((((((....)))))) | 63.1 | -34.1
GATCATCGCGATGATC ((((((....)))))) | 59.7 | -48.5
GTGCGCGGAAACACGCAC (((((.(....).))))) | 59.7 | -46.6
GCCGTACGAAAGTAGGC (((.(((....)))))) | 67.4 | -33.6
GCGAAACGAAAGTTCGC (((.(((....)))))) | 62.7 | -32.9
GATCGGCACCCCGATC ((((((....)))))) | 56.6 | -31.8
GATCAAAGTATTGATC ((((((....)))))) | 42.6 | -29.8
GATCATGTAGATGATC ((((((....)))))) | 51 | -38.9

Sequence | Tm [1] [°C] | folding enthalpy [2] [kcal/mol]
GTAAGAGGAAACCCTTAC (((((.(....).))))) | 31.4 | -19.6
GATCGCCGTTGCGATC ((((((....)))))) | 66.2 | -53.2
GTCACCGAAAGGTCCGAC ((((((....)))..))) | 31.1 | -11.2
GTCAGAGGAAACTCTGGC (.(((((....))))).) | 50.3 | -30.4
GTGTCTACGAAAGTACAC (((..(((....)))))) | 38.5 | -13.2
GATGTTGGAAACAGCATC ((((.((....)).)))) | 45.5 | -25
CGATCCGGAAACGGTCG (((.(((....)))))) | 50.5 | -29.1
GCCTACGCGAAAGCGGGC (((..(((....)))))) | 62.1 | -14.8
GGTGTCGAAAGACGACC ((((((....))).))) | 52.6 | -19.9
GATCCTTGTAAGGATC ((((((....)))))) | 55.6 | -42.3
GTTACCCGAAAGGGGAAC (((.(((....))).))) | 61.5 | -32.2
GTCATCGAAAGATCAGAC ((((((....)))..))) | 26.5 | -16.7
GTACAGCCGAAAGGCTAC (((..(((....)))))) | 27.2 | -7.38
GCGATATTCGC ((((...)))) | 51.9 | -17.2
GATCTATGACTAGATC ((((((....)))))) | 37.1 | -26.7
GGATACGAAAGTATTCC ((((((....))).))) | 42.9 | -22.8
GGCTCTGGAAACAGAGTC (.(((((....))))).) | 52.8 | -35.7
GTCTAGACGAAAGTCGAC (((..(((....)))))) | 39.6 | -13.1
GTATACCCGAAAGGGTAC (((..(((....)))))) | 32.4 | -8.81
GGCGAGTCGAAAGACGCC (((..(((....)))))) | 56.3 | -22.2
GGAAACCGAAAGGTCTCC (((.(((....))).))) | 44.8 | -27.5
GATCCTAATTAGGATC ((((((....)))))) | 52 | -45.2
GATACTGAAAAGTATC ((((((....)))))) | 48.5 | -40.9

Sequence | Tm [1] [°C] | folding enthalpy [2] [kcal/mol]
GTGAGCGGAAACGCTCGC (.(((((....))))).) | 62.7 | -18.4
GATCCGGTCTCGGATC ((((((....)))))) | 58.6 | -26.6
GGAGACGAAAGTCGGTCC ((((((....)))..))) | 39.8 | -12.3
GAGTCCGAAAGGACGCTC ((((((....)))..))) | 64.2 | -13.6
GCGGGGCGCCGC ((((....)))) | 66.1 | -14.7
GAGGTCGGAAACGGCTTC ((.(.((....)).).)) | 36.1 | -20.5
GAATGCGGAAACGTGTTC (((..((....))..))) | 40.3 | -31.8
GTATAGGAAACTATAC ((((((....)))))) | 41.5 | -25.8
GGGGCTGGAAACGGCCTC (.(((.(....).))).) | 50.2 | -20.8
GCCATCGAAAGATAGGGC ((((((....)))..))) | 44.6 | -27.4
GCGGAGCGAAAGCCCTGC ((.(.((....)).).)) | 43.7 | -10.6
GACTGCGAAAGCAGTGTC ((((((....)))..))) | 58.6 | -10.2
GACCACGAAAGTGTGTC ((((((....))).))) | 52.9 | -27.3
GATCAAAAGTTGATC ((((((...)))))) | 39.5 | -26.1
GCACACTCGAAAGAGTGC (((..(((....)))))) | 38 | -9.86
GACGGTACGAAAGTAGTC (((..(((....)))))) | 34.5 | -16
GTTTCCGCGAAAGCGAAC (((..(((....)))))) | 23.6 | -9.18
GCCCTTCGAAAGAAAGGC (((.(((....))).))) | 45.1 | -28.5
GCGTGTGGAAACGCACGC (((((.(....).))))) | 67.3 | -34.5
GGGCGTCGAAAGACCCC (((.(((....)))))) | 58.9 | -37.1
GATCAGGGCACTGATC ((((((....)))))) | 59.8 | -37.2
GGAGCCGAAAGGCATCC ((((((....))).))) | 53.8 | -14.2
GACCGGGGAAACCCAGTC (((.(((....))).))) | 42.8 | -23.6
